# Measurements as given in PubChem BioAssay.
# Calls of active or inactive are those of the source.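 Rule for the calls, unless noted: active = fluorescence slope after compound addition differing from the mean of all tested samples at 99.7% confidence, mostly higher but some lower; inactive = the rest.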
# How the values were obtained:
# [1] = inhibitors of TNFa-induced NFkB p65 translocation, primary screen, imaging, HUVEC, MLSMR starter and 10KST1 sets (AID 438;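 active = inhibition above 20% together with a positive visual image hit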;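 note: compound added about 3h40 before a 20 min TNFalpha stimulation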;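 for inhibition: signal is the nuclear over cytoplasmic p65 intensity ratio per well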); settings: HUVEC TNFa-induced p65 nuclear translocation; cell count: measured here: nuclei count (cytotoxicity indicator), at 2.08 µM; inhibition: at 2 µM, stronger effect = higher value, 0% TNFa-plus-vehicle, 100% no-TNFa wells
# [2] = reduction of polyQ htt aggregates in cells – imaging, exon1htt(103Q)mCFP cells, high-content imaging, primary screen (AID 483;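 active = visual image review flags a hit and inhibition of aggregation exceeds 20%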;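 note: compound exposure lasted 3 days before fixation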;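 for nuclei count: percent of the per-plate median nuclei count of sample wells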); settings: exon1htt(103Q)mCFP cell line, aggregate imaging, at 2 µM; inhibition of aggregation: stronger effect = higher value; nuclei count: measured here: cell count, toxicity
# [3] = endothelial E-selectin expression blockers – imaging, HUVEC, immunofluorescence, MLSMR starter and 10KST1 sets, primary screen (AID 487;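 active = visually confirmed hit in the image check and inhibition above 20%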;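 for inhibition: signal is fraction of cell area covered by stained E-selectin grains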;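 for nuclei count: 100% = median nuclei count of all wells on the same plate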); settings: HUVEC TNFalpha-induced E-selectin immunofluorescence imaging, at 2 µM; inhibition: stronger effect = higher value; nuclei count: measured here: cell number, toxicity
# [4] = target: Voltage-gated potassium channel subunit beta-2 (Rattus norvegicus) (UniProt P62483); assay: inhibitors of rat Kvbeta2 reductase activity – biochemical, NADPH fluorescence, primary screen (AID 622;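 active = fluorescence slope higher than the sample average by over 3 SD, cut at about -0.22 in these data, passing the limit was not always enough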;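 note: slope of raw intensity against log time taken from 70 to 1610 s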); settings: recombinant KvBeta, 4-cyanobenzaldehyde reduction, at 10 µM, stronger effect = higher value
# [5] = target: Voltage-gated potassium channel subunit beta-2 (Rattus norvegicus) (UniProt P62483); assay: enhancers of rat Kvbeta2 NADPH turnover – biochemical, NADPH fluorescence, primary screen (AID 623;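 active = NADPH fluorescence slope more negative than the mean of all samples by about 3 SD, 99.7% confidence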;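 note: fluorescence intensity change per second fitted from 20 to 320 s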); settings: Recombinant KvBeta, NADPH fluorescence decrease slope, 10 min; at 10 µM; stronger effect = lower value
# [6] = target: Muscarinic acetylcholine receptor M4 (Homo sapiens) (UniProt P08173); assay: M4-linked GIRK flux change, two-sided – cell-based, HEK293 M4/GIRK, thallium flux, BTC-AM, M4 allosteric agonist project, primary screen (AID 625); settings: at 10 µM, actives lie on both sides;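 note: thallium influx through GIRK channels coupled to M4 in HEK293 cells with BTC-AM dye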
# Method in brief: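 System: HEK293 cells with M4 receptor and GIRK channels | Incubation: Cells overnight at 37 °C, BTC-AM loading 1 h, reads 2 min total | Technique: Kinetic BTC-AM fluorescence sampled at 1 Hz, 10 s pre-addition baseline | Measure: Post-addition slope, 15–24 s, of baseline-normalized fluorescence | Control set: Carbachol positive, DMSO negative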
# [7] = blockers of RIG-like receptor reporter activation – cell-based, Sendai virus stimulus, luciferase, 10K MLSCN set, TLR/RLR signaling modifier project, primary screen (AID 602276;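 active = inhibition at or above 50% at 10 µM; inactive = inhibition below 50%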;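 note: firefly luciferase from ISG56 promoter only with Renilla not read in this screen; 0% = Sendai virus plus DMSO and 100% = medium plus DMSO without virus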); settings: HEK293 RL24 IRF3 luciferase reporter, at 10 µM, stronger effect = higher value
# [8] = TLR3 IRF3 reporter activation blockers – cell-based, poly I:C stimulus, luciferase, 10K MLSCN set, primary screen (AID 602277;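 active = inhibition of the reporter signal at or above 50%; inactive = inhibition below 50%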); settings: HEK293-TLR3 RL24 IRF3 luciferase reporter, at 10 µM, stronger effect = higher value
# Sequence of Muscarinic acetylcholine receptor M4 (Homo sapiens) (P08173 whole entry, looked up): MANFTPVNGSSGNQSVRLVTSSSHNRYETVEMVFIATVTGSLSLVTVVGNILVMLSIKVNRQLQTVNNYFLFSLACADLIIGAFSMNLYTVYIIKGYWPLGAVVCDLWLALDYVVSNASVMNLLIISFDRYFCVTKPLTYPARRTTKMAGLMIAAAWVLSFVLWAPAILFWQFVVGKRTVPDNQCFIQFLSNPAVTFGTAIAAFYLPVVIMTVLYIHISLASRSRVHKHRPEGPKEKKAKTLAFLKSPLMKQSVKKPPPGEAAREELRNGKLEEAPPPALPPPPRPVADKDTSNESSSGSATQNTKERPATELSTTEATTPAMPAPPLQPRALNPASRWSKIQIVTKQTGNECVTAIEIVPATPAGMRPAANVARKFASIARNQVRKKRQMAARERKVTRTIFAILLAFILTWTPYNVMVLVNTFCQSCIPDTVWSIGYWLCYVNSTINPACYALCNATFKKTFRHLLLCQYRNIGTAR
# Sequence of Voltage-gated potassium channel subunit beta-2 (Rattus norvegicus) (P62483 whole entry, looked up): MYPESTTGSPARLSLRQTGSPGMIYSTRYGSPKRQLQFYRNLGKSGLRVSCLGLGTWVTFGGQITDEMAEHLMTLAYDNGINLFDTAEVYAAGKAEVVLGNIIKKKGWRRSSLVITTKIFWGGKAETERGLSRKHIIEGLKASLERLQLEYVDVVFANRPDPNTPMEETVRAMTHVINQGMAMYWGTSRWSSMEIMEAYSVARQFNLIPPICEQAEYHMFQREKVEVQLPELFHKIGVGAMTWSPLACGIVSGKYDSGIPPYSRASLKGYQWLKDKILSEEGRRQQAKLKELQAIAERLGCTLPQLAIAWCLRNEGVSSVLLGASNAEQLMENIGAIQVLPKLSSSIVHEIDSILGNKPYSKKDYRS
SMILES,cell count [1],inhibition [1],inhibition of aggregation [2],nuclei count [2] [%],inhibition [3],nuclei count [3] [%],fluorescence slope [4],NADPH fluorescence slope [5],fluorescence slope [6],inhibition [7],inhibition [8]
O=C(Nc1cccc(C(=O)N2CCOCC2)c1)c1cccnc1,282,-15.4% (inactive),-7.7% (inactive),106,-25.3% (inactive),116,-0.546 (inactive),-0.000161 (inactive),0.00393 (inactive),-1.23% (inactive),0.71% (inactive)
CCC(=O)N1CCc2cc(Br)cc(S(=O)(=O)CCC(=O)NCC3CCCO3)c21 (stereo not drawn),628,2.7% (inactive),12.7% (inactive),76.3,-113% (inactive),107,-0.312 (inactive),-3.4e-05 (inactive),0.00706 (inactive),11.2% (inactive),9.46% (inactive)
O=c1c2ccccc2nc(-c2cccc(Cl)c2)n1O,333,11.6% (inactive),0.5% (inactive),102,-4.3% (inactive),112,-0.453 (inactive),-3.1e-05 (inactive),0.0197 (active),17.4% (inactive),6.85% (inactive)
c1nc(NCC2CCCO2)c2[nH]cnc2n1 (stereo not drawn),349,-12.5% (inactive),12.3% (inactive),90.8,-27.3% (inactive),118,-0.483 (inactive),1.9e-05 (inactive),0.00434 (inactive),13.9% (inactive),16.7% (inactive)
O=C(Nc1ccc(F)cc1)c1cccc2c1C(=O)N(Cc1ccccn1)C2,811,2.1% (inactive),4.1% (inactive),98.1,-108% (inactive),126,-0.576 (inactive),-3e-05 (inactive),0.00591 (inactive),0.0917% (inactive),-22.2% (inactive)
Cc1ccccc1CN1CCNC1=O,624,40.3% (active),7% (inactive),88.7,-69.6% (inactive),138,-0.558 (inactive),-4e-05 (inactive),0.00621 (inactive),23.3% (inactive),26.8% (inactive)
COc1ccc(-c2noc(COc3ccc4ccccc4c3Br)n2)cc1OC,565,14.8% (inactive),-29.8% (inactive),109,8.2% (inactive),104,-0.564 (inactive),-3e-05 (inactive),0.00985 (inactive),-38.1% (inactive),-45.2% (inactive)
O=C1C2CCCN2C(c2ccc(Cl)cc2)N1c1nccs1 (stereo not drawn),378,-7.5% (inactive),-18.3% (inactive),99.7,12.8% (inactive),92.8,-0.556 (inactive),-6e-05 (inactive),0.00531 (inactive),11.3% (inactive),13.5% (inactive)
Cc1cc(C)cc(NC(=O)N2CCC(c3nc4ccccc4o3)CC2)c1,405,7.5% (inactive),-19.5% (inactive),94.7,-66.7% (inactive),110,-0.494 (inactive),0.00013 (inactive),0.00524 (inactive),13.6% (inactive),18.7% (inactive)
Cc1cc2c(=O)n(CC(=O)N3CCN(c4ccccc4)CC3)cnc2s1,632,-22.3% (inactive),0.5% (inactive),105,2.7% (inactive),94.9,-0.595 (inactive),1.9e-06 (inactive),0.0045 (inactive),7.52% (inactive),14.5% (inactive)
CN(CCC#N)C(=O)COC(=O)c1ccc(Cl)c(S(N)(=O)=O)c1,426,-2.2% (inactive),17.6% (inactive),58.5,-96.3% (inactive),102,-0.539 (inactive),-5.1e-05 (inactive),0.00521 (inactive),16.3% (inactive),25.4% (inactive)
O=C(Cc1ccsc1-c1ccccc1)NO,483,-1.2% (inactive),11.3% (inactive),76,44.1% (inactive),57.7,-0.46 (inactive),-3.2e-05 (inactive),0.00508 (inactive),17.8% (inactive),11.3% (inactive)
Cc1cccc(C(=O)N2CCN(C(=O)c3cccc(C)c3)C(C)C2)c1 (stereo not drawn),394,-3.8% (inactive),3.6% (inactive),113,-31.8% (inactive),114,-0.311 (inactive),1.4e-05 (inactive),0.00692 (inactive),-15.5% (inactive),-12% (inactive)
O=C1CSC(c2cccc(F)c2)N1c1ccccc1F (stereo not drawn),650,-15.7% (inactive),36.5% (inactive),118,-120% (inactive),100,-0.614 (inactive),6.1e-06 (inactive),0.00376 (inactive),15% (inactive),18.1% (inactive)
Clc1ccccc1-c1nnc2sc(-c3ccccn3)nn12,420,-4.1% (inactive),24.3% (inactive),84.8,-102% (inactive),118,-0.447 (inactive),-6.3e-05 (inactive),0.00382 (inactive),14.6% (inactive),14.1% (inactive)
Cc1ccc(S(=O)(=O)N(C)CC(=O)NC2CCCC2)cc1,226,10.1% (inactive),1.1% (inactive),90.7,-98.8% (inactive),148,-0.453 (inactive),-2.6e-05 (inactive),0.00453 (inactive),10.5% (inactive),29.4% (inactive)
C/C(=C\c1cc(C(=O)O)c(C)o1)CO,417,5.1% (inactive),4.9% (inactive),94.9,39.5% (inactive),103,-0.431 (inactive),-0.00049 (inactive),0.00423 (inactive),-6.67% (inactive),-4.63% (inactive)
CCNC(=O)C1CC(=O)N(Cc2ccc3c(c2)OCO3)C(=Nc2ccc(OCC)cc2)S1 (stereo not drawn),577,-3.7% (inactive),13.6% (inactive),108,-3.2% (inactive),119,-0.588 (inactive),1.7e-05 (inactive),0.00371 (inactive),17.9% (inactive),21.2% (inactive)
CSc1nc(NC(C)(C)C)nc(Oc2ccc(=O)[nH]n2)n1,356,-6.2% (inactive),10.5% (inactive),86.5,-29.6% (inactive),107,-0.594 (inactive),1.9e-06 (inactive),0.0039 (inactive),12.8% (inactive),11.8% (inactive)
Cn1c(=O)c2c(nc(SCc3nn[nH]n3)n2Cc2ccccc2F)n(C)c1=O,481,-9.5% (inactive),13.9% (inactive),81.9,-5.3% (inactive),96.9,-0.535 (inactive),4.4e-06 (inactive),0.00622 (inactive),15% (inactive),17.9% (inactive)
CC(=O)c1cc(-c2ccccc2)n(CC(=O)N2CCC(N3CCCCC3)CC2)c1C,263,7.9% (inactive),-0.7% (inactive),96.8,-37.4% (inactive),115,-0.545 (inactive),-3.5e-05 (inactive),0.00662 (inactive),14.8% (inactive),30.7% (inactive)
COc1cc2c(cc1OC)CN(C(=O)COc1ccc(C#N)cc1)CC2,283,-7.5% (inactive),4.5% (inactive),91.8,4.1% (inactive),90.3,-0.574 (inactive),-4.9e-05 (inactive),0.00682 (inactive),6.14% (inactive),4.87% (inactive)
CCOC(=O)CSc1nnc(CNC(=O)c2ccc(OC)c(OC)c2)n1C,375,-8.2% (inactive),-1.1% (inactive),82,-73% (inactive),128,-0.578 (inactive),-2.7e-05 (inactive),0.00863 (inactive),4.54% (inactive),21.4% (inactive)
CCC1CCCCN1S(=O)(=O)c1ccc(C(=O)Nc2nnc(-c3cccs3)o2)cc1 (stereo not drawn),404,5.3% (inactive),8.5% (inactive),97,-211% (inactive),111,-0.486 (inactive),-0.000271 (inactive),0.0055 (inactive),10.8% (inactive),16.6% (inactive)
CCOc1ccccc1N1C(=O)CC(Sc2ncccc2C(=O)O)C1=O (stereo not drawn),890,-0.7% (inactive),-13.3% (inactive),105,-111% (inactive),136,-0.46 (inactive),-8.3e-07 (inactive),0.00417 (inactive),12.2% (inactive),13.4% (inactive)
Nc1nc(CN2CCN(Cc3ccc4c(c3)OCO4)CC2)nc(Nc2ccccc2)n1,652,6.8% (inactive),-1.8% (inactive),116,-9.3% (inactive),115,-0.578 (inactive),-4.8e-05 (inactive),0.00565 (inactive),10.9% (inactive),22.6% (inactive)
CCOC(=O)N1CCN(C(=O)c2ccc(N3C(=O)CCC3=O)cc2)CC1,503,-1.2% (inactive),0.2% (inactive),108,15.8% (inactive),68.3,-0.266 (inactive),-2.7e-05 (inactive),0.00679 (inactive),-5.15% (inactive),18.1% (inactive)
O=C1NCCCc2c1no[n+]2[O-],381,5.3% (inactive),19.4% (inactive),54.8,-31.3% (inactive),107,-0.584 (inactive),-6.4e-06 (inactive),0.00512 (inactive),-17.2% (inactive),6.4% (inactive)
